Data published in ChEMBL document CHEMBL3758084, “Pyrazole antagonists of the CB1 receptor with reduced brain penetration” (Bioorg Med Chem, 2016).

Experiments:
[1] = Ratio of drug level in Sprague-Dawley rat brain to plasma at 10 mg/kg, ip; format: ADME, organism-based; details: read-out: BPR
Cannabinoid receptor 1 [2] = molecular target: T1, Cannabinoid receptor 1 (Homo sapiens, UniProt P21554); assay: Displacement of [3H]CP55940 from human CB1 receptor expressed in CHO cell membranes; format: cell-based
T1 sequence (P21554 whole entry): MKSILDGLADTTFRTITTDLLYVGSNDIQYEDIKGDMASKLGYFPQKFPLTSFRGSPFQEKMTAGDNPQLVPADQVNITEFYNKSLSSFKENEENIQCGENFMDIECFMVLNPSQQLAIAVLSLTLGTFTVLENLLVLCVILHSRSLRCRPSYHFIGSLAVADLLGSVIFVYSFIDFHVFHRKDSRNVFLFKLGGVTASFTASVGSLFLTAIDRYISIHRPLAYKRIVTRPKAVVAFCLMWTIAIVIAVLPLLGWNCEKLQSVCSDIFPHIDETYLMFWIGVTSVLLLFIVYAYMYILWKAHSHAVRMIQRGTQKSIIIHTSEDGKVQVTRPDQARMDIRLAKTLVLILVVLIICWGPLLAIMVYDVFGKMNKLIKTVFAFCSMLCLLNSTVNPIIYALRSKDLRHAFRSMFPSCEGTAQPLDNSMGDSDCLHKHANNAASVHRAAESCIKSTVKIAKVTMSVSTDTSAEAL

Cannabinoid receptor 2 = Cannabinoid receptor 2 (Homo sapiens, UniProt P34972); assay: Displacement of [3H]CP55940 from human CB2 receptor expressed in CHO cell membranes
Chain of Cannabinoid receptor 2 (P34972 whole entry): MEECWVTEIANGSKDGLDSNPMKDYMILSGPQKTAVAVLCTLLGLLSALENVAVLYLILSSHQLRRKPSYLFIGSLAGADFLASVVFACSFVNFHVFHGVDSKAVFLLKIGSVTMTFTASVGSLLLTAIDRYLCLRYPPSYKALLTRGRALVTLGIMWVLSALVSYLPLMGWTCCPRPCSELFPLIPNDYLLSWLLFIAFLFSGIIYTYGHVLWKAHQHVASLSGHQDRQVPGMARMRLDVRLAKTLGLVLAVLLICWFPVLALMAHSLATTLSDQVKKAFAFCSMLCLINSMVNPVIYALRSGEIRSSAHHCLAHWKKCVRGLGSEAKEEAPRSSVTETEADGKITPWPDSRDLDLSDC

Homo sapiens = species on record: Homo sapiens; assay: Selectivity ratio of Ki for human CB2 receptor to Ki for human CB1 receptor
In short: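 Ki values from displacement of [³H]CP55940 in membranes of CHO cells overexpressing human CB1 or human CB2; ratio taken as Ki(CB2)/Ki(CB1). Binding was run only on compounds with apparent Ke <50 nM in the CB1 calcium assay.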

MDCK = assay: Permeability across apical to basolateral side of MDCK cell BBB penetration model expressing human mdr1 at 10 uM incubated for 1 hr by mass spectrometric analysis; format: ADME, cell-based, Canis lupus familiaris; details: dog
In short: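 MDCK cells transfected with human MDR1 grown 4 days to confluence on Transwell-type filters in DMEM/F12 with 10% FBS and antibiotics. Compound added apically at 10 µM in HBSS with 25 mM glucose, HEPES pH 7.4; 1 h at 37 °C; apical and basal samples quantified by LC–MS/MS (MRM); percent apical-to-basal transport.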

Liver = assay: Stability of compound in human liver S9 fractions assessed as compound remaining at 10 uM incubated for 60 mins by mass spectrometric analysis; format: ADME, subcellular, Liver S9 fraction; details: s9, 1 h
In short: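 Mixed-gender pooled human hepatic S9 at 1 mg/mL; compound at 10 µM final in 50 mM potassium phosphate pH 7.4, 3 mM MgCl2 with NADPH regenerating system (1 mM NADP, 5 mM glucose-6-phosphate, 1 unit/mL G6PDH); triplicates, 60 min; quenched with 3 volumes acetonitrile; LC–MS quantified against matrix standard curves; percent parent remaining.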

[3] = Permeability of compound across apical to basal compartment in PBS at pH 7.4 at 10 uM after 4 hrs by PAMPA; format: ADME; details: pH 7.4, 4 h
In short: (§1)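 PAMPA kit per manufacturer; compound at 10 µM final added to the apical compartment in PBS at pH 5.5 or 7.4; incubated 4 h at room temperature; both compartments sampled and measured by LC–MS; percent apical-to-basal transport, mean of 3.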

[4] = Permeability of compound across apical to basal compartment in PBS at pH 5.5 at 10 uM after 4 hrs by PAMPA; format: ADME; details: pH 5.5, 4 h; in short: as §1
Cannabinoid receptor 1 [5] = molecular target: T1, Cannabinoid receptor 1; assay: Inverse agonist activity at human CB1 receptor expressed in CHO cells assessed as increase in intracellular calcium mobilization after 90 secs by Calcein-4 AM-staining based FLIPR assay; format: functional, cell-based
[6] = Drug uptake in Sprague-Dawley rat brain at 10 mg/kg, po after 4 hrs by LC-MS/MS analysis; format: ADME, organism-based; details: read-out: Drug uptake
In short: (§2)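 Male Sprague Dawley rats (10 weeks on arrival, acclimated; 12 weeks at dosing, n=3) given a single oral gavage bolus of 10 mg/kg in 90% corn oil/10% DMSO. Sacrificed 4 h post-dose; brain and plasma collected; parent compound quantified by LC–MS/MS; mean and SD reported.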

[7] = Plasma concentration in Sprague-Dawley rat at 10 mg/kg, po after 4 hrs by LC-MS/MS analysis; format: ADME, organism-based; in short: as §2
[8] = Ratio of drug level in Sprague-Dawley rat brain to plasma at 10 mg/kg, po after 4 hrs by LC-MS/MS analysis; format: ADME, organism-based; in short: as §2
Cannabinoid receptor 1 [9] = molecular target: T1, Cannabinoid receptor 1; details: CHO-K1

Row | SMILES | Kp [1] | Ki (Cannabinoid receptor 1 [2]) | Ki (Cannabinoid receptor 2) | Ratio Ki (Homo sapiens) | permeability (MDCK) | Stability (Liver) | permeability [3] | permeability [4] | EC50 (Cannabinoid receptor 1 [5]) | concentration at 4 h [6] | concentration at 4 h [7] | BPR [8] | Ke (Cannabinoid receptor 1 [9])
1 | Cc1c(C(=O)N2CCC(NC(=O)NC(C)(C)C)(c3ccccc3)CC2)nn(-c2ccc(Cl)cc2Cl)c1-c1ccc(Cl)cc1 | < 0.04 | – | – | – | – | – | – | – | – | – | – | – | –
2 | CCS(=O)(=O)N1CCC(NC(=O)c2nn(-c3ccc(Cl)cc3Cl)c(-c3ccc(Cl)cc3)c2C)CC1 | – | 44.4 nM | 4410 nM | 99 | < 1% | 68% | 0.05% | 0.1% | – | – | – | – | –
3 | CCCOC(=O)N1CCC(NC(=O)c2nn(-c3ccc(Cl)cc3Cl)c(-c3ccc(Cl)cc3)c2C)CC1 | – | 8.82 nM | 1540 nM | 175 | < 1% | 66% | 1.9% | 1.4% | 20 nM | 69 ng/g | 455 ng/mL | 15% | –
4 | CCCCOC(=O)N1CCC(NC(=O)c2nn(-c3ccc(Cl)cc3Cl)c(-c3ccc(Cl)cc3)c2C)CC1 | – | – | – | – | – | – | – | – | – | – | – | – | 88 nM
5 | Cc1c(C(=O)NC2CCN(C(=O)OC(C)C)CC2)nn(-c2ccc(Cl)cc2Cl)c1-c1ccc(Cl)cc1 | – | 6.4 nM | 1930 nM | 301 | < 1% | 82% | 0.1% | 0% | – | – | – | – | –
6 | Cc1c(C(=O)NC2CCN(C(=O)CC(C)C)CC2)nn(-c2ccc(Cl)cc2Cl)c1-c1ccc(Cl)cc1 | – | 28.9 nM | 1810 nM | 63 | 1% | 72% | 3.6% | 3.3% | – | – | – | – | –
7 | Cc1c(C(=O)NC2CCN(C(=O)c3ccccc3)CC2)nn(-c2ccc(Cl)cc2Cl)c1-c1ccc(Cl)cc1 | – | 7.5 nM | 1730 nM | 230 | < 1% | > 90% | 0.2% | 0.3% | – | – | – | – | –
8 | Cc1c(C(=O)NC2CCN(C(=O)C3CCCC3)CC2)nn(-c2ccc(Cl)cc2Cl)c1-c1ccc(Cl)cc1 | – | 9.2 nM | 2500 nM | 271 | < 1% | 62% | 0.2% | 0.2% | – | – | – | – | –
9 | Cc1c(C(=O)NC2CCN(S(=O)(=O)CCC(F)(F)F)CC2)nn(-c2ccc(Cl)cc2Cl)c1-c1ccc(Cl)cc1 | – | 9.6 nM | 4720 nM | 492 | < 1% | > 90% | 0.1% | 0.1% | – | – | – | – | –
10 | Cc1c(C(=O)NC2CCN(C(=O)OC(C)(C)C)CC2)nn(-c2ccc(Cl)cc2Cl)c1-c1ccc(Cl)cc1 | < 0.04 | – | – | – | – | – | – | – | – | – | – | – | –
11 | Cc1c(C(=O)NC2CCN(S(=O)(=O)CC(C)C)CC2)nn(-c2ccc(Cl)cc2Cl)c1-c1ccc(Cl)cc1 | – | 43.5 nM | 6210 nM | 143 | < 1% | > 90% | 0.2% | 0.1% | – | – | – | – | –
12 | Cn1c(=O)c2c(ncn2C)n(C)c1=O [CAFFEINE] | – | – | – | – | 80% | – | – | – | – | – | – | – | –
13 | CCCCC(=O)N1CCC(NC(=O)c2nn(-c3ccc(Cl)cc3Cl)c(-c3ccc(Cl)cc3)c2C)CC1 | – | 14.5 nM | 1780 nM | 123 | < 1% | 72% | 1.8% | 1.1% | – | – | – | – | –
14 | Cc1c(C(=O)NC2CCN(S(=O)(=O)c3ccccc3)CC2)nn(-c2ccc(Cl)cc2Cl)c1-c1ccc(Cl)cc1 | – | 43 nM | > 20000 nM | – | < 1% | > 90% | 0.1% | 0.03% | – | – | – | – | –
15 | Cc1c(C(=O)NC2CCN(C(=O)C(F)(F)F)CC2)nn(-c2ccc(Cl)cc2Cl)c1-c1ccc(Cl)cc1 | – | 1.9 nM | 1040 nM | 548 | < 1% | 74% | 0.2% | 0.4% | – | – | – | – | –
